Assay results as given in ChEMBL document CHEMBL5058577, “EUbOPEN Chemogenomics Library 2 (Multiplex)” (2022).

System: U2OS
Test: Multiplex assay against U2OS
Type: toxicity, cell-based
Details: human
How it was run: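 Live cells were stained at seeding with Hoechst33342, BioTracker Green Microtubule Cytoskeleton Dye, MitoTracker Red and Annexin V Alexa Fluor 680, then imaged on a CQ1 microscope at 37°C and 5% CO2 after compound addition. CellPathfinder machine-learning gating split cells into Hoechst high-intensity objects or normal cells. Normal cells were split into healthy, pyknosed or fragmented nuclei, and pyknosed cells into mitotic or apoptotic. Tubulin, mitochondrial-mass and membrane-permeability phenotypes are per cents of healthy-nucleus cells.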

[1] = 12 h, 1 µM, compound concentration 1 uM, replicate 1
[2] = 12 h, 1 µM, compound concentration 1 uM, replicate 2
[3] = 12 h, 10 µM, compound concentration 10 uM, replicate 1
[4] = 12 h, 10 µM, compound concentration 10 uM, replicate 2
[5] = 24 h, 1 µM, compound concentration 1 uM, replicate 1
[6] = 24 h, 1 µM, compound concentration 1 uM, replicate 2
[7] = 24 h, 10 µM, compound concentration 10 uM, replicate 1
[8] = 24 h, 10 µM, compound concentration 10 uM, replicate 2
[9] = 48 h, 1 µM, compound concentration 1 uM, replicate 1
[10] = 48 h, 1 µM, compound concentration 1 uM, replicate 2
[11] = 48 h, 10 µM, compound concentration 10 uM, replicate 1
[12] = 48 h, 10 µM, compound concentration 10 uM, replicate 2

Compound: Cn1cc(C(=O)OCC2CCN(CCNS(C)(=O)=O)CC2)c2ccccc21
- Population Apoptotic (%) [1]: 73%
- Population Fragmented Nuclei (%) [1]: 27%
- Population Healthy Nuclei (%) [1]: 63%
- Population Hoechst High Intensity Objects (%) [1]: 3%
- Population Membrane Permeable-Phenotype (%) [1]: 7%
- Population Mitochondria Different-Phenotype (%) [1]: 4%
- Population Mitotic Cells (%) [1]: 26%
- Population Normal (%) [1]: 96%
- Population Pyknosed Nuclei (%) [1]: 8%
- Population Tubulin-Different-Phenotype (%) [1]: 5%
- Total Cell Count [1]: 226
- Population Apoptotic (%) [2]: 77%
- Population Fragmented Nuclei (%) [2]: 20%
- Population Healthy Nuclei (%) [2]: 71%
- Population Hoechst High Intensity Objects (%) [2]: 0%
- Population Membrane Permeable-Phenotype (%) [2]: 13%
- Population Mitochondria Different-Phenotype (%) [2]: 5%
- Population Mitotic Cells (%) [2]: 22%
- Population Normal (%) [2]: 100%
- Population Tubulin-Different-Phenotype (%) [2]: 6%
- Total Cell Count [2]: 110
- Population Apoptotic (%) [3]: 53%
- Population Fragmented Nuclei (%) [3]: 36%
- Population Healthy Nuclei (%) [3]: 58%
- Population Hoechst High Intensity Objects (%) [3]: 0%
- Population Membrane Permeable-Phenotype (%) [3]: 10%
- Population Mitochondria Different-Phenotype (%) [3]: 5%
- Population Mitotic Cells (%) [3]: 46%
- Population Normal (%) [3]: 99%
- Population Pyknosed Nuclei (%) [3]: 5%
- Population Tubulin-Different-Phenotype (%) [3]: 5%
- Total Cell Count [3]: 252
- Population Apoptotic (%) [4]: 57%
- Population Fragmented Nuclei (%) [4]: 18%
- Population Healthy Nuclei (%) [4]: 76%
- Population Hoechst High Intensity Objects (%) [4]: 1%
- Population Membrane Permeable-Phenotype (%) [4]: 17%
- Population Mitochondria Different-Phenotype (%) [4]: 13%
- Population Mitotic Cells (%) [4]: 42%
- Population Normal (%) [4]: 98%
- Population Tubulin-Different-Phenotype (%) [4]: 9%
- Total Cell Count [4]: 137
- Population Apoptotic (%) [5]: 95%
- Population Fragmented Nuclei (%) [5]: 26%
- Population Healthy Nuclei (%) [5]: 65%
- Population Hoechst High Intensity Objects (%) [5]: 2%
- Population Membrane Permeable-Phenotype (%) [5]: 4%
- Population Mitochondria Different-Phenotype (%) [5]: 2%
- Population Mitotic Cells (%) [5]: 4%
- Population Normal (%) [5]: 97%
- Population Pyknosed Nuclei (%) [5]: 8%
- Population Tubulin-Different-Phenotype (%) [5]: 3%
- Total Cell Count [5]: 263
- Population Apoptotic (%) [6]: 100%
- Population Fragmented Nuclei (%) [6]: 17%
- Population Healthy Nuclei (%) [6]: 78%
- Population Hoechst High Intensity Objects (%) [6]: 0%
- Population Membrane Permeable-Phenotype (%) [6]: 10%
- Population Mitochondria Different-Phenotype (%) [6]: 5%
- Population Mitotic Cells (%) [6]: 0%
- Population Normal (%) [6]: 100%
- Population Pyknosed Nuclei (%) [6]: 4%
- Population Tubulin-Different-Phenotype (%) [6]: 6%
- Total Cell Count [6]: 144
- Population Apoptotic (%) [7]: 92%
- Population Fragmented Nuclei (%) [7]: 33%
- Population Healthy Nuclei (%) [7]: 61%
- Population Hoechst High Intensity Objects (%) [7]: 2%
- Population Membrane Permeable-Phenotype (%) [7]: 11%
- Population Mitochondria Different-Phenotype (%) [7]: 5%
- Population Mitotic Cells (%) [7]: 7%
- Population Normal (%) [7]: 97%
- Population Pyknosed Nuclei (%) [7]: 4%
- Population Tubulin-Different-Phenotype (%) [7]: 4%
- Total Cell Count [7]: 281
- Population Apoptotic (%) [8]: 64%
- Population Fragmented Nuclei (%) [8]: 16%
- Population Healthy Nuclei (%) [8]: 73%
- Population Hoechst High Intensity Objects (%) [8]: 1%
- Population Membrane Permeable-Phenotype (%) [8]: 12%
- Population Mitochondria Different-Phenotype (%) [8]: 8%
- Population Mitotic Cells (%) [8]: 35%
- Population Normal (%) [8]: 98%
- Population Pyknosed Nuclei (%) [8]: 9%
- Population Tubulin-Different-Phenotype (%) [8]: 8%
- Total Cell Count [8]: 150
- Population Apoptotic (%) [9]: 91%
- Population Fragmented Nuclei (%) [9]: 20%
- Population Healthy Nuclei (%) [9]: 69%
- Population Hoechst High Intensity Objects (%) [9]: 1%
- Population Membrane Permeable-Phenotype (%) [9]: 8%
- Population Mitochondria Different-Phenotype (%) [9]: 3%
- Population Mitotic Cells (%) [9]: 8%
- Population Normal (%) [9]: 98%
- Population Pyknosed Nuclei (%) [9]: 9%
- Population Tubulin-Different-Phenotype (%) [9]: 5%
- Total Cell Count [9]: 372
- Population Apoptotic (%) [10]: 57%
- Population Fragmented Nuclei (%) [10]: 13%
- Population Healthy Nuclei (%) [10]: 75%
- Population Hoechst High Intensity Objects (%) [10]: 2%
- Population Membrane Permeable-Phenotype (%) [10]: 6%
- Population Mitochondria Different-Phenotype (%) [10]: 5%
- Population Mitotic Cells (%) [10]: 42%
- Population Normal (%) [10]: 97%
- Population Pyknosed Nuclei (%) [10]: 10%
- Population Tubulin-Different-Phenotype (%) [10]: 4%
- Total Cell Count [10]: 182
- Population Apoptotic (%) [11]: 88%
- Population Fragmented Nuclei (%) [11]: 30%
- Population Healthy Nuclei (%) [11]: 58%
- Population Hoechst High Intensity Objects (%) [11]: 1%
- Population Membrane Permeable-Phenotype (%) [11]: 9%
- Population Mitochondria Different-Phenotype (%) [11]: 4%
- Population Mitotic Cells (%) [11]: 11%
- Population Normal (%) [11]: 98%
- Population Pyknosed Nuclei (%) [11]: 10%
- Population Tubulin-Different-Phenotype (%) [11]: 7%
- Total Cell Count [11]: 341
- Population Apoptotic (%) [12]: 75%
- Population Fragmented Nuclei (%) [12]: 9%
- Population Healthy Nuclei (%) [12]: 79%
- Population Hoechst High Intensity Objects (%) [12]: 3%
- Population Membrane Permeable-Phenotype (%) [12]: 13%
- Population Mitochondria Different-Phenotype (%) [12]: 6%
- Population Mitotic Cells (%) [12]: 25%
- Population Normal (%) [12]: 97%
- Population Tubulin-Different-Phenotype (%) [12]: 5%
- Total Cell Count [12]: 200
